According to article PMC6263297 (Drug Design, Development and Therapy, 2018):
Where two headings read alike, the source gives them in different places.

What was measured:
[1] = assay type: in vivo, human (healthy Chinese volunteers); conditions: single doses over the range 0.25–0.50 mg
[2] = cited from earlier work
patients with asthma = conditions: oral 0.10, 0.25, and 0.50 mg once daily; cited from earlier work
[3] = cited from earlier work; remark: listed apart in the source
PDE4 enzyme = conditions: in vitro; cited from earlier work
[4] = Safety assessment: treatment-related adverse events; assay type: in vivo, human (healthy Chinese volunteers)
Summary of the method: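 The same 12 volunteers received three single-dose periods (0.25, 0.375, 0.5 mg orally after >10 h fast, 10-day washouts), then 0.375 mg once daily for 11 days. Adverse events were collected by interview and monitoring and graded for relation to treatment (probably/possibly). Vital signs, physical examination, clinical laboratory tests and ECG were done at screening and at study completion.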

[5] = test system: acute exacerbations of COPD; conditions: treated over 4 weeks; cited from earlier work
[6] = after receiving 0.5 mg roflumilast
[7] = single and multiple oral doses, all subjects
[8] = single- and multiple-dose studies together

mean t1/2 over the three single-dose groups [1]: ~ 20 hours
SMILES: O=C(Nc1c(Cl)cncc1Cl)c1ccc(OC(F)F)c(OCC2CC2)c1 [Roflumilast]
effective half-life (t1/2) ([2]; after dosing of 0.5 mg roflumilast): 8 to 31 h
effect of food intake on Cmax (decrease) ([2]; food intake): ~ 40%
effect of food intake on Tmax (delay) ([2]; food intake): 1 h
effect of food intake on the total inhibitory activity of PDE4 ([2]; food intake): does not affect
effect on forced expiratory volume in 1 second (patients with asthma): statistically significant effects with dose-related increases from baseline
number of AEs reported ([3]; 15 subjects after receiving 0.5 mg roflumilast): 59
Abdominal discomfort, share of subjects [3, 6]: 20%
Headache, share of subjects [3, 6]: 46.7%
Nausea, share of subjects [3, 6]: 20%
subjects who exited the study because of AEs ([3]; of 19 subjects, erectile dysfunction, visual flicker, blurred vision): 2 subjects
potency upon inhibition of the PDE4 enzyme relative to roflumilast N-oxide (PDE4 enzyme): three times more potent
number of TRAEs reported ([4]; 0.25 mg single dose): Seven
number of TRAEs reported ([4]; 0.375 mg multiple doses): 25
serious adverse events ([4]; across the trial): no serious adverse events
overall safety and tolerability ([4]; healthy Chinese volunteers, single doses 0.25–0.5 mg and multiple doses 0.375 mg): safe and well-tolerated
Any adverse event: number of subjects (%) reporting TRAEs ([4]; multiple doses 0.375 mg (n=12)): 12 subjects (%)
number of TRAEs of moderate degree ([4]; presenting as acute gastroenteritis): one
number of TRAEs of severe degree ([4]; presenting as diarrhea): one
Diarrhea, share of subjects [4, 7]: 30.8%
Dizziness, share of subjects [4, 7]: 53.8%
Elevated creatine kinase level, share of subjects [4, 7]: 15.4%
Elevated total bilirubin level, share of subjects [4, 7]: 15.4%
Headache, share of subjects [4, 7]: 23.1%
Nausea, share of subjects [4, 7]: 53.8%
Upper respiratory tract infection, share of subjects [4, 7]: 23.1%
number of TRAEs of mild degree [4, 8]: Forty-six
total number of treatment-related adverse events [4, 8]: 48
percentage of sputum neutrophils [5]: statistically significant greater reduction
sputum myeloperoxidase concentration [5]: statistically significant greater reduction
